Assay results taken from PubChem BioAssay.
Activity calls are given as the source filed them. Rule as the data show it, unless noted: active = inhibition above about 30%; inactive = the rest.

Key:
[1] = molecular target: Pantothenate synthetase (Mycobacterium tuberculosis (strain ATCC 25618 / H37Rv)) (UniProt P9WIL5); assay: Coupled enzyme confirmation of inhibitors against recombinant Mtb PanC (AID 375; call rule not given here;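 also: 0% = full reaction with vehicle and 100% = no enzyme background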); conditions: coupled enzyme assay; at 10 µM, stronger effect = higher value
Sequence of Pantothenate synthetase (Mycobacterium tuberculosis (strain ATCC 25618 / H37Rv)) (P9WIL5 whole entry, looked up): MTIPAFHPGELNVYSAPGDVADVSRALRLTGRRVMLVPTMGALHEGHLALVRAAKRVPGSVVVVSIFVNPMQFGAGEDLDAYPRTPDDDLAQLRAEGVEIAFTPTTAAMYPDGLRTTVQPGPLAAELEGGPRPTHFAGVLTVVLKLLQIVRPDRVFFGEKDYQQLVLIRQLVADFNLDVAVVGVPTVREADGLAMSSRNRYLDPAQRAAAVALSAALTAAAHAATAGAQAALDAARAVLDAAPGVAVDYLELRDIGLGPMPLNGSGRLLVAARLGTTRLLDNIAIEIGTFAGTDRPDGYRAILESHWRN

[2] = Her2 expression decrease, cell viability multiplex – SKBR3 breast tumor cells, AlphaScreen, ATP viability, primary screen (AID 461;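 active = Her2 level under about 52% in both replicate screens, with viability over 70% of control, limit read from the data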;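 as to Her2 level: lower value means less Her2 protein in the cells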;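 as to viability: percent of carrier control wells set as 100% viability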); conditions: SKBR3 Her2 protein level, 18-24 h, measured here: SKBR3 viability, ATP luminescence, at 10 µM
[3] = molecular target: Receptor tyrosine-protein kinase erbB-2 (Homo sapiens) (UniProt P04626); assay: as above; conditions: 18-24 h, at 10 µM, stronger effect = lower value
Sequence of Receptor tyrosine-protein kinase erbB-2 (Homo sapiens) (P04626 whole entry, looked up): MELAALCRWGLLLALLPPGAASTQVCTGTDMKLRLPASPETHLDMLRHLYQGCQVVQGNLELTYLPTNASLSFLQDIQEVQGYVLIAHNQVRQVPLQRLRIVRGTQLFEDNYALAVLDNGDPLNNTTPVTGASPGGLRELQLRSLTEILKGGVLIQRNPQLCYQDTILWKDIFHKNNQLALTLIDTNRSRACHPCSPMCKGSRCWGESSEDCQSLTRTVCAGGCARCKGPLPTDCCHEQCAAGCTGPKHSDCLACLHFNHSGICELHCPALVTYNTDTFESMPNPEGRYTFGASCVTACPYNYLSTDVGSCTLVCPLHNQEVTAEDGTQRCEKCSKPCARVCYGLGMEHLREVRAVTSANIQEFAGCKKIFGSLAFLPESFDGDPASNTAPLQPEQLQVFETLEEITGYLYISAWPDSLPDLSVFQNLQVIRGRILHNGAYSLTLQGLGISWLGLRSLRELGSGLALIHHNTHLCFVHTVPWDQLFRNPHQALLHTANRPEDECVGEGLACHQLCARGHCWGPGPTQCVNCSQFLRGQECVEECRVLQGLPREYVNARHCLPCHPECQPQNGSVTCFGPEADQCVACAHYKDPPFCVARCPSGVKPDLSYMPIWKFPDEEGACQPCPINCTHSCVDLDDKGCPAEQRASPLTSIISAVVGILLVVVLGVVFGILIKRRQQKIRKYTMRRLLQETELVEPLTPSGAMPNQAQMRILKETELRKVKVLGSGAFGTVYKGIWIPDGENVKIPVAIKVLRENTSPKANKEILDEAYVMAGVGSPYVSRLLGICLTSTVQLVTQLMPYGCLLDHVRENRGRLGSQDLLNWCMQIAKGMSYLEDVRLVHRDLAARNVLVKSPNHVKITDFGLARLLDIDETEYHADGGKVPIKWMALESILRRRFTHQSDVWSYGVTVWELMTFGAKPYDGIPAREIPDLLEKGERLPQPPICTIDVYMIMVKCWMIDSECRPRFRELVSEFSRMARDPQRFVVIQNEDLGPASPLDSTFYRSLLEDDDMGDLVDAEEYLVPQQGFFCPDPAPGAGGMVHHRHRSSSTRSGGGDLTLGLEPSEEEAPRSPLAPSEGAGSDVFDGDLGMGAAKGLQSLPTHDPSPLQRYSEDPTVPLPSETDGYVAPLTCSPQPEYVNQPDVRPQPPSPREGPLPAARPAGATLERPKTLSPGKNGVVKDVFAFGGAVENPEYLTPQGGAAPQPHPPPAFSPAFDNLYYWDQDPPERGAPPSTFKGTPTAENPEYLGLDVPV

[4] = reduced viability of SK-BR-3 breast cancer cells – cell-based, 24 h, human, pilot screen (AID 572;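 active = viability at or below 10% of carrier control in both of two separate runs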;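 also: compound exposure lasted between 18 and 24 h rather than exactly 24 h; 100% = carrier-treated control wells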); conditions: SK-BR-3 viability, CellTiter-Glo luminescence, at 10 µM, stronger effect = lower value
[5] = HUVEC growth inhibition – cell-based, human, primary screen (AID 575;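 active = viability at or below 30% in both replicate assays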;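 also: 100% = median of untreated cell wells with 0.1% DMSO on each plate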); conditions: HUVEC proliferation, CellTiter-Glo luminescence, 72 h; at 10 µM; stronger effect = lower value
Procedure, shortened: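 system = HUVEC primary cells | amount = 1250 cells/well | buffer or medium = supplemented EBM, 2% fetal bovine serum | dosing = single-point 10 µM, DMSO 0.1% final | times = 72 h compound incubation | detection = CTG luminescence | read-out = % viability relative to median vehicle-well signal on each plate | control set = vehicle and MePR control wells | format = collagen-coated 384-well format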

[6] = H69AR cell proliferation blockers – human, duplicate replicates, primary screen (AID 580;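 active = viability at or under a set limit in both replicates, limit being median viability minus 3 SD, cut at about 48% in these data, passing the limit was not always enough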;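 also: 100% = mean luminescence of untreated wells and 0% = no signal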); conditions: H69AR lung tumor cells viability, ATP luminescence, 72 h; at 10 µM; stronger effect = lower value
[7] = MRP1 drug-resistance reversers in H69AR cells – cell-based, doxorubicin co-treatment, pilot screen (AID 601;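 active = viability loss from added drug above about 55%, and viability with drug at most 40%, in both replicates, limit read from the data, passing the limit was not always enough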); conditions: CellTiter-Glo, 72 h, at 10 µM; for differential viability (reversal): stronger effect = higher value
[8] = yeast transport mutant growth inhibition pilot in 384-well plates, post-Golgi transport modulator project (AID 636; in the data active = inhibition above about 31%); conditions: absorbance 615 nm, about 18 h, stronger effect = higher value
[9] = growth suppression of yeast trafficking mutant, preliminary HTS, modulators of trafficking downstream of Golgi apparatus project, 1536-format plate, OD 615 nm (AID 637); conditions: yeast transport mutant growth, absorbance 615 nm, 18 h; stronger effect = higher value
[10] = H69AR cells + 2 uM doxorubicin, measured here: viability with 2 uM doxorubicin, stronger effect = lower value
[11] = H69AR cells, compound alone cytotoxicity

SMILES	inhibition [1]	viability [2]	Her2 level [3]	viability [4]	viability [5]	viability [6]	differential viability (reversal) ([7]; H69AR cells + 2 uM doxorubicin)	viability [7, 10]	viability [7, 11]	inhibition [8]	inhibition [9]
Cc1ccc(-n2c(O)c(C=NCCN3CCOCC3)c(=O)[nH]c2=O)cc1	3% (inactive)	124%	96.5% (inactive)	124% (inactive)	93.4% (inactive)	102% (inactive)	8.65% (inactive)	93.5%	102%	-5.2% (inactive)	2.26% (inactive)
CCN1CCN(Cc2cc(Br)cc(OC)c2O)CC1	7% (inactive)	93.5%	114% (inactive)	93.5% (inactive)	110% (inactive)	94.2% (inactive)	-2.88% (inactive)	97.1%	94.2%	-3.2% (inactive)	-6.19% (inactive)
C=CCn1c(O)c(C(C)=Nc2ccc(N(CC)CC)cc2)c(=O)[nH]c1=O	1% (inactive)	102%	105% (inactive)	102% (inactive)	62.6% (inactive)	16.3% (active)	-63.3% (inactive)	79.7%	16.3%	-2.08% (inactive)	-8% (inactive)
CC1=C(C(=O)N2CCC3(CC2)OCCO3)C2(CCC(C)CC2)OC1=O (configuration not stated)	0% (inactive)	92.5%	102% (inactive)	92.5% (inactive)	101% (inactive)	98.4% (inactive)	-4.92% (inactive)	103%	98.4%	-0.77% (inactive)	0.17% (inactive)
CC(C)C(=O)c1cn(Cc2ccccc2C#N)c2ccccc12	8% (inactive)	98%	100% (inactive)	98% (inactive)	97% (inactive)	82.8% (inactive)	-7.5% (inactive)	90.3%	82.8%	-4.53% (inactive)	3.97% (inactive)
O=c1[nH]c(=O)n(Cc2ccccc2)c(O)c1C=NCCCO	8% (inactive)	100%	96.5% (inactive)	100% (inactive)	94.1% (inactive)	117% (inactive)	27.1% (inactive)	89.9%	117%	-6.13% (inactive)	-0.65% (inactive)
O=C(c1ccc2nc3ccc(Cl)cc3c(=O)n2c1)N1CCC2(CC1)OCCO2	12% (inactive)	97.5%	91.5% (inactive)	97.5% (inactive)	98% (inactive)	96.7% (inactive)	1.37% (inactive)	95.4%	96.7%	-3.87% (inactive)	1.94% (inactive)
CCOC(=O)C(O)(c1ccc(N(CC)C(=O)OC)cc1)C(F)(F)F (configuration not stated)	0% (inactive)	99.5%	105% (inactive)	99.5% (inactive)	110% (inactive)	109% (inactive)	20.5% (inactive)	88.3%	109%	-5.53% (inactive)	5.74% (inactive)
Cn1c(C(=O)N2CCC3(CC2)OCCO3)cc2c(=O)n(C)c3ccccc3c21	0% (inactive)	108%	82.5% (inactive)	108% (inactive)	80.2% (inactive)	80.6% (inactive)	-5.79% (inactive)	86.4%	80.6%	-3.82% (inactive)	-5.45% (inactive)
COc1ccc(C2NCc3ccc4c(c3-n3cccc32)OCO4)cc1O (configuration not stated)	0% (inactive)	110%	73% (inactive)	110% (inactive)	40.7% (inactive)	25.5% (active)	-41.5% (inactive)	67%	25.5%	-5.79% (inactive)	-5.56% (inactive)
Cn1c(=O)cc(SCC(=O)N2CCC3(CC2)OCCO3)c2ccc(Cl)cc21	9% (inactive)	116%	94.5% (inactive)	116% (inactive)	87.6% (inactive)	79.1% (inactive)	8.79% (inactive)	70.3%	79.1%	-3.03% (inactive)	1.77% (inactive)
CC1CCN2c3nc4ccccn4c(=O)c3CC3(C(=O)N(C)C(=O)N(C)C3=O)C2C1 (configuration not stated)	0% (inactive)	101%	72.5% (inactive)	101% (inactive)	93% (inactive)	93.5% (inactive)	-8.53% (inactive)	102%	93.5%	-1.32% (inactive)	1.64% (inactive)
CCCCCCn1c(O)c(C=NC2CCN(Cc3ccccc3)CC2)c(=O)[nH]c1=O	0% (inactive)	83%	67.5% (inactive)	83% (inactive)	72.3% (inactive)	74.8% (inactive)	5.99% (inactive)	68.8%	74.8%	-1.05% (inactive)	4.84% (inactive)
Cc1nn(-c2ccccc2)c2c1CC1(C(=O)N(C)C(=O)N(C)C1=O)C1CCCCN21 (configuration not stated)	0% (inactive)	97%	114% (inactive)	97% (inactive)	91.7% (inactive)	84.7% (inactive)	-12% (inactive)	96.7%	84.7%	-4.86% (inactive)	-2.13% (inactive)
Cc1[nH]c2c(Cl)cccc2c1CCN	0% (inactive)	97.5%	85.5% (inactive)	97.5% (inactive)	84.4% (inactive)	13.2% (active)	-69.9% (inactive)	83.1%	13.2%	-4.67% (inactive)	5.9% (inactive)
COc1ccccc1N(CC(=O)NC1CCCCC1)C(=O)c1cnn(C(C)C)c1	7% (inactive)	96.5%	104% (inactive)	96.5% (inactive)	103% (inactive)	106% (inactive)	8.82% (inactive)	97.2%	106%	1.08% (inactive)	-5.24% (inactive)
CCNc1ccc(P(=S)(N(C)C)N(C)C)cc1	1% (inactive)	91%	93% (inactive)	91% (inactive)	115% (inactive)	88.2% (inactive)	-16.7% (inactive)	105%	88.2%	-7.92% (inactive)	-4.6% (inactive)
CCCCn1c(O)c(C(C)=Nc2cccc(C(=O)O)c2)c(=O)[nH]c1=O	0% (inactive)	108%	106% (inactive)	108% (inactive)	89.4% (inactive)	105% (inactive)	4.39% (inactive)	100%	105%	-2.11% (inactive)	9.02% (inactive)
Cc1ccc(O)c(CN2CCN(c3ccccc3)CC2)c1	13% (inactive)	94%	88.5% (inactive)	94% (inactive)	101% (inactive)	85.5% (inactive)	11.5% (inactive)	74%	85.5%	-8.38% (inactive)	1.33% (inactive)
CCOC(=O)c1cccc([P+](=O)O)c1	0% (inactive)	92.5%	114% (inactive)	92.5% (inactive)	96.3% (inactive)	96.5% (inactive)	-0.595% (inactive)	97.1%	96.5%	3.95% (inactive)	-9.03% (inactive)
N#Cc1ccccc1Cn1cc(C(=O)c2ccco2)c2ccccc21	0% (inactive)	98.5%	96% (inactive)	98.5% (inactive)	105% (inactive)	82% (inactive)	-3.02% (inactive)	85%	82%	-4.32% (inactive)	14.5% (inactive)
O=C(Cc1ccccc1)OC(COCc1ccccc1)CN1CCOCC1 (configuration not stated)	3% (inactive)	83%	99% (inactive)	83% (inactive)	88.3% (inactive)	94.2% (inactive)	4.79% (inactive)	89.4%	94.2%	-7.47% (inactive)	-0.98% (inactive)
CCC(=NCCCN1CCOCC1)c1c(O)n(Cc2ccccc2)c(=O)[nH]c1=O	0% (inactive)	108%	107% (inactive)	108% (inactive)	84.3% (inactive)	89.2% (inactive)	-1.53% (inactive)	90.7%	89.2%	-5.41% (inactive)	-5.56% (inactive)
CC(=NCc1cccnc1)c1c(O)n(Cc2ccccc2)c(=O)[nH]c1=O	1% (inactive)	91.5%	90.5% (inactive)	91.5% (inactive)	92.6% (inactive)	93.5% (inactive)	-4.79% (inactive)	98.3%	93.5%	-0.27% (inactive)	2.95% (inactive)
CCn1c(C)c(C(=O)O)c2cc(OC)ccc21	4% (inactive)	88.5%	76% (inactive)	88.5% (inactive)	105% (inactive)	96.1% (inactive)	-4.98% (inactive)	101%	96.1%	-3.2% (inactive)	-0.65% (inactive)
Cc1ccc(C)c(NC(=O)CSc2nnc([C@@H](N)Cc3c[nH]c4ccccc34)o2)c1	6% (inactive)	101%	94.5% (inactive)	101% (inactive)	86.9% (inactive)	106% (inactive)	13.5% (inactive)	92.9%	106%	-5.2% (inactive)	-4.13% (inactive)
CC(=NCCCN1CCOCC1)c1c(O)n(-c2ccccc2C)c(=O)[nH]c1=O	0% (inactive)	–	–	100% (inactive)	91.3% (inactive)	92.2% (inactive)	5.16% (inactive)	87%	92.2%	-0.14% (inactive)	-5% (inactive)
CCCCOc1ccc(CN2CCN(CCO)CC2)cc1	0% (inactive)	74%	91.5% (inactive)	74% (inactive)	94.7% (inactive)	90.1% (inactive)	12.2% (inactive)	77.9%	90.1%	1.17% (inactive)	-1.64% (inactive)
O=c1c2ccccc2nc(CSc2ncnc3nc[nH]c23)n1-c1ccccc1	0% (inactive)	96%	97.5% (inactive)	96% (inactive)	87.6% (inactive)	80.9% (inactive)	-8.74% (inactive)	89.6%	80.9%	-1.92% (inactive)	-10.5% (inactive)
